pEC50: −log10 of the molar value.
Assays:
[1] = system: Human immunodeficiency virus 1; assay: Antiviral activity against Human immunodeficiency virus 1 group M subtype B assessed as days to viral replication breakthrough at 10 nM by cell based assay; type: functional
[2] = system: Human immunodeficiency virus 1; assay: Antiviral activity against Human immunodeficiency virus 1 subtype AG infected in human MT4 cells assessed as reduction in virus induced cytopathicity; type: functional, organism-based
Outline: (§1)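 Recombinant viruses were made by recombining patient-derived HIV-1 RT-PR sequences into an RT-PR-deleted HXB2 proviral clone transfected into MT4 cells. Subtype was assigned from PR/RT sequence by Smith-Waterman alignment to HXB2. MT4 cells (1.5 × 10^5/ml) were infected at MOI 0.01 with serially diluted compound for 5 days at 37°C. Viability was read by MTT and EC50 derived.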

[3] = system: Human immunodeficiency virus 1; assay: Antiviral activity against Human immunodeficiency virus 1 subtype D isolate 92UG035 infected in human PBMC cells by cell based assay; details: Human immunodeficiency virus 1, subtype D 92UG035, PBMC
[4] = system: Human immunodeficiency virus 1; assay: Antiviral activity against Human immunodeficiency virus 1 subtype A isolate 92UG029 infected in human PBMC cells by cell based assay; details: Human immunodeficiency virus 1, subtype A isolate 92UG029, PBMC
[5] = system: Human immunodeficiency virus 1; assay: Antiviral activity against Human immunodeficiency virus 1 subtype F isolate 93BR019 infected in human PBMC cells by cell based assay; details: Human immunodeficiency virus 1, subtype F isolate 93BR019, PBMC
[6] = system: Human immunodeficiency virus 1; assay: Antiviral activity against Human immunodeficiency virus 1 group M subtype C assessed as days to viral replication breakthrough at 200 nM by cell based assay; type: functional
[7] = system: Human immunodeficiency virus 1; assay: Antiviral activity against Human immunodeficiency virus 1 group M subtype G assessed as days to viral replication breakthrough at 200 nM by cell based assay; type: functional
[8] = system: Human immunodeficiency virus 1; assay: Antiviral activity against Human immunodeficiency virus 1 subtype C isolate 93IN101 infected in human PBMC cells by cell based assay; details: Human immunodeficiency virus 1, subtype C isolate 93IN101, PBMC
[9] = system: Human immunodeficiency virus 1; assay: Antiviral activity against Human immunodeficiency virus 1 group M subtype H assessed as days to viral replication breakthrough at 200 nM by cell based assay; type: functional
[10] = system: Human immunodeficiency virus 1; assay: Antiviral activity against Human immunodeficiency virus 1 group M subtype B assessed as days viral replication at 200 nM by cell based assay; type: functional
[11] = system: Human immunodeficiency virus 1; assay: Antiviral activity against Human immunodeficiency virus 1 subtype F isolate 93BR020 infected in human PBMC cells by cell based assay; details: Human immunodeficiency virus 1, subtype F isolate 93BR020, PBMC
[12] = system: Human immunodeficiency virus 1; assay: Antiviral activity against Human immunodeficiency virus 1 3B infected in human MT4 cells assessed as reduction in virus induced cytopathicity; type: functional, organism-based
Outline: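 MT4 cells (1.5 × 10^5/ml) infected with HIV-1 IIIB at MOI 0.01 and added to serially diluted compound. Cultures incubated 5 days at 37°C under 5% CO2. Cell viability, as protection from virus-induced killing, read by MTT tetrazolium colorimetry. EC50 reported as median with first to third quartiles over n experiments.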

[13] = system: Human immunodeficiency virus 1; assay: Antiviral activity against Human immunodeficiency virus 1 subtype C infected in human MT4 cells assessed as reduction in virus induced cytopathicity; type: functional, organism-based; outline: as §1
[14] = system: Human immunodeficiency virus 1; assay: Antiviral activity against Human immunodeficiency virus 1 group M subtype AG assessed as days to viral replication breakthrough at 10 nM by cell based assay; type: functional
[15] = system: Human immunodeficiency virus 1; assay: Antiviral activity against Human immunodeficiency virus 1 subtype (H) infected in human MT4 cells assessed as reduction in virus induced cytopathicity; type: functional, organism-based; outline: as §1
[16] = system: Human immunodeficiency virus 1; assay: Antiviral activity against Human immunodeficiency virus 1 group M subtype F1 assessed as days to viral replication breakthrough at 200 nM by cell based assay; type: functional
[17] = system: Human immunodeficiency virus 1; assay: Antiviral activity against Human immunodeficiency virus 1 group M subtype D assessed as days to viral replication breakthrough at 40 nM by cell based assay; type: functional
[18] = system: Human immunodeficiency virus 1; assay: Antiviral activity against Human immunodeficiency virus 1 subtype BG infected in human MT4 cells assessed as reduction in virus induced cytopathicity; type: functional, organism-based; outline: as §1
[19] = system: Human immunodeficiency virus 1; assay: Antiviral activity against Human immunodeficiency virus 1 subtype O isolate BCF03 infected in human PBMC cells by cell based assay; details: Human immunodeficiency virus 1, subtype O isolate BCF03, PBMC
[20] = system: Human immunodeficiency virus 1; assay: Antiviral activity against Human immunodeficiency virus 1 group M subtype BG assessed as days to viral replication breakthrough at 200 nM by cell based assay; type: functional
[21] = system: Human immunodeficiency virus 1; assay: Antiviral activity against Human immunodeficiency virus 1 group M subtype D assessed as days to viral replication breakthrough at 10 nM by cell based assay; type: functional
[22] = system: Human immunodeficiency virus 1; assay: Antiviral activity against Human immunodeficiency virus 1 subtype O isolate BCF02 infected in human PBMC cells by cell based assay; details: Human immunodeficiency virus 1, subtype O isolate BCF02, PBMC
[23] = system: Human immunodeficiency virus 1; assay: Antiviral activity against Human immunodeficiency virus 1 group M subtype B assessed as days to viral replication breakthrough at 40 nM by cell based assay; type: functional
[24] = system: Human immunodeficiency virus 1; assay: Antiviral activity against Human immunodeficiency virus 1 subtype G isolate G3 infected in human PBMC cells by cell based assay; details: Human immunodeficiency virus 1, subtype G isolate G3, PBMC
[25] = system: Human immunodeficiency virus 1; assay: Antiviral activity against Human immunodeficiency virus 1 subtype E isolate 92TH006 infected in human PBMC cells by cell based assay; details: Human immunodeficiency virus 1, subtype E 92TH006, PBMC
[26] = system: Human immunodeficiency virus 1; assay: Antiviral activity against Human immunodeficiency virus 1 group M subtype AE assessed as days to viral replication breakthrough at 10 nM by cell based assay; type: functional
[27] = system: Human immunodeficiency virus 1; assay: Antiviral activity against Human immunodeficiency virus 1 subtype O misolate BCF01 infected in human PBMC cells by cell based assay; details: Human immunodeficiency virus 1, subtype O isolate BCF01, PBMC
[28] = system: Human immunodeficiency virus 1; assay: Antiviral activity against Human immunodeficiency virus 1 group M subtype H assessed as days to viral replication breakthrough at 40 nM by cell based assay; type: functional
[29] = system: Human immunodeficiency virus 1; assay: Antiviral activity against Human immunodeficiency virus 1 subtype D infected in human MT4 cells assessed as reduction in virus induced cytopathicity; type: functional, organism-based; outline: as §1
[30] = system: Human immunodeficiency virus 1; assay: Antiviral activity against Human immunodeficiency virus 1 subtype D isolate 92UG024 infected in human PBMC cells by cell based assay; details: Human immunodeficiency virus 1, subtype D 92UG024, PBMC
[31] = system: Human immunodeficiency virus 1; assay: Antiviral activity against Human immunodeficiency virus 1 subtype G infected in human MT4 cells assessed as reduction in virus induced cytopathicity; type: functional, organism-based; outline: as §1
[32] = system: Human immunodeficiency virus 1; assay: Antiviral activity against Human immunodeficiency virus 1 group M subtype BG assessed as days to viral replication breakthrough at 10 nM by cell based assay; type: functional
[33] = system: Human immunodeficiency virus 1; assay: Antiviral activity against Human immunodeficiency virus 1 group M subtype A1 assessed as days to viral replication breakthrough at 10 nM by cell based assay; type: functional

pEC50 [2]: 9.89 | pEC50 [3]: 10.15 | pEC50 [4]: 9.36 | pEC50 [5]: 9.02 | pEC50 [8]: 9.28 | pEC50 [11]: 9.80 | pEC50 [12]: 9.14 | pEC50 [13]: 9.52 | pEC50 [15]: 9.62 | pEC50 [18]: 9.66 | pEC50 [19]: 8.07 | pEC50 [22]: 8.54 | pEC50 [24]: 9.60 | pEC50 [25]: 10.10 | pEC50 [27]: 8.50 | pEC50 [29]: 9.52 | pEC50 [30]: 9.42 | pEC50 [31]: 9.85
Compound: Cc1cc(/C=C/C#N)cc(C)c1Nc1ccnc(Nc2ccc(C#N)cc2)n1 [RILPIVIRINE]
Activity [1]: 7 days | Activity [6]: > 31 days | Activity [7]: > 31 days | Activity [9]: > 31 days | Activity [10]: > 31 days | Activity [14]: > 31 days | Activity [16]: > 31 days | Activity [17]: > 31 days | Activity [20]: > 31 days | Activity [21]: 20 days | Activity [23]: > 31 days | Activity [26]: > 31 days | Activity [28]: > 31 days | Activity [32]: 10 days | Activity [33]: 10 days

Reference: ChEMBL document CHEMBL1240360, “TMC278, a next-generation nonnucleoside reverse transcriptase inhibitor (NNRTI), active against wild-type and NNRTI-resistant HIV-1” (Antimicrob Agents Chemother, 2010)
